Reference: ChEMBL document CHEMBL1130978, “Discovery of FR115092: a novel antinephritic agent” (1998)

tested on: Mus musculus; assay: Antinephritic activity on chronic graft-versus-host disease (GVHD) in mice at 32 mg/kg p.o.; type: functional; settings: route oral
In short: (§1)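 Chronic GVHD induced in 6-week-old female ([…] x DBA/2)F1 mice by two injections of DBA/2 spleen cells (5 x 10^7 cells each), given 5 days apart. Oral dosing once daily for 8 weeks, starting 3 days after the second injection. Urinary albumin measured after the last dose by single radial immunodiffusion with rabbit anti-mouse serum albumin antiserum. Ten mice per group. Value reported as % inhibition of proteinuria.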

Row | Structure (SMILES) | inhibition in vivo at 32 mg/kg
1 | Nc1ccc(S(=O)(=O)c2ccc(N)cc2)cc1 [DAPSONE] | < 50%
2 | Nc1ncc(S(=O)(=O)c2ccccn2)s1 | 29%

tested on: Mus musculus; assay: Compound was tested for the inhibition of proteinuria in the graft-versus-host disease (GVHD) in mice at 100 mg/kg p.o.; 9/10 mice died; type: functional; settings: route oral

Row | Structure (SMILES) | inhibition in vivo at 100 mg/kg
3 | Nc1ccc([S+]([O-])c2ccncc2)cc1 (stereo not given) | < 50%

tested on: Mus musculus; assay: Antinephritic activity on chronic graft-versus-host disease (GVHD) in mice at 10 mg/kg p.o.; type: functional; settings: route oral; in short: as §1

Row | Structure (SMILES) | inhibition in vivo at 10 mg/kg
4 | Nc1ccc(S(=O)(=O)c2ccc(N)cc2)cc1 [DAPSONE] | < 50%
5 | Nc1ncc(S(=O)(=O)c2ccccn2)s1 | 63%

tested on: Mus musculus; assay: Compound was tested for the inhibition of proteinuria in the graft-versus-host disease (GVHD) in mice at 100 mg/kg p.o.; 8/10 mice died; type: functional; settings: route oral

Row | Structure (SMILES) | inhibition in vivo at 100 mg/kg
6 | Nc1ncc([S+]([O-])c2ccncc2)s1 (stereo not given) | 100%

tested on: Mus musculus; assay: Inhibition of proteinuria in the graft-versus-host disease mice following 100 mg/kg p.o. administration.; type: functional; settings: route oral; in short: as §1

Row | Structure (SMILES) | inhibition in vivo at 100 mg/kg
7 | Cn1ccnc1[S+]([O-])c1ccc(N)cc1 (stereo not given) | < 50%
8 | Cc1cc(C(=O)c2ccc(N)cc2)cc(C)c1N | 99%
9 | Nc1ccc(C(=O)c2ccncc2)cc1 | 89%
10 | Nc1ccc(NC(=O)c2ccc(N)cc2)cc1 | < 50%
11 | Nc1ccc([S+]([O-])c2cnc(N)s2)cc1 (stereo not given) | 79%
12 | Nc1ccc(Sc2ccc(N)cc2)cc1 [4,4'-THIODIANILINE] | 70%
13 | Cc1cc(C(=O)c2ccc(N)cc2)ccc1N | 100%
14 | Nc1ccc([S+]([O-])c2ccc(N)cc2)cc1 | 95%
15 | Nc1ccc([S+]([O-])c2ncccn2)cc1 (stereo not given) | 99%
16 | Nc1ncc([S+]([O-])c2ccccn2)s1 (stereo not given) | 98%
17 | Nc1ccc(S(=O)(=O)c2ccc(N)cc2)cc1 [DAPSONE] | 95%
18 | Nc1ccc(NS(=O)(=O)c2ccc(N)cc2)cc1 | 54%
19 | NC(=O)Nc1ccc(C(=O)c2ccc(N)cc2)cc1 | < 50%
20 | Nc1ccc(C(=O)c2ccc(N)cc2)cc1 | 95%
21 | Nc1ccc(C(=O)c2cccc(N)c2)cc1 | < 50%
22 | Nc1ncc(S(=O)(=O)c2ccccn2)s1 | 92%
23 | Nc1ncc(Sc2ccccn2)s1 | 90%
24 | CS(=O)(=O)Nc1ccc(C(=O)c2ccc(N)cc2)cc1 | < 50%
25 | Nc1ccc(Oc2ccc(N)cc2)cc1 | 93%
